Results: ChEMBL document CHEMBL4043311, “Developing Equipotent Teixobactin Analogues against Drug-Resistant Bacteria and Discovering a Hydrophobic Interaction between Lipid II and Teixobactin” (J Med Chem, 2018)
Values after ≈ are worked out from the molar mass of the structure shown. Active and inactive are the calls of the source. No cut-off for these calls is given here.

Legend:
Staphylococcus aureus [1] = assay: Antibacterial activity against Staphylococcus aureus ATCC 29213 at lipid 2/test compound molar ratio 0.5 preincubated with lipid 2 for 30 mins followed by bacterial inoculation measured after overnight incubation; format: functional
In short: (§1)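 Test agent at 4x or 8x its broth MIC mixed with lipid II or C55-P (2x or 0.5x molar excess over compound) in MHII broth with 0.05% tween-80, 30 min at rt; exponential S. aureus ATCC 29213 then added to final OD600 0.001. Overnight at 37 °C; growth judged by eye and plate-reader absorbance. Run two or three times.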

Streptococcus pneumoniae [2] = assay: Antibacterial activity against Streptococcus pneumoniae D39 after 20 hrs by broth microdilution method; format: functional; conditions: D39, 20 h
In short: (§2)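 CLSI broth microdilution in cation-adjusted Mueller-Hinton broth with 3% lysed horse blood for streptococci and 0.002% polysorbate 80. Compounds taken from 10 mg/mL DMSO stocks and diluted in broth. Inoculum about 5×10^5 cells/mL. After 20 h at 37 °C, MIC read as lowest concentration with no visible growth. Done three times.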

Staphylococcus aureus [3] = assay: Antibacterial activity against methicillin-sensitive Staphylococcus aureus TH 4806 after 20 hrs by broth microdilution method; format: functional; conditions: TH 4806, 20 h
In short: (§3)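 Broth microdilution per CLSI in cation-adjusted Mueller-Hinton broth with 0.002% polysorbate 80. Analogues were made up as 10 mg/mL DMSO stocks, then diluted in MHB. Inoculum approx. 5×10^5 cells/mL. Incubated 20 h at 37°C; MIC taken as the lowest concentration with no visible growth. Run three times.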

[4] = Binding affinity to lipid 2 at 4 nmol after 30 mins by TLC method
In short: (§4)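 Lipid II or C55-P (1 nmol) incubated with 1, 2, 3 or 4 nmol compound in 50 mM Tris/HCl pH 7.5, 30 min at rt. Extracted twice with pyridinium acetate (6 M, pH 4.2)/butanol (1:2), then washed with butanol-saturated water. Organic phase run on silica TLC in chloroform/methanol/water/ammonia (88:48:10:1) and stained with phosphomolybdic acid; loss of lipid band scored. Done twice.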

Streptococcus pyogenes = assay: Antibacterial activity against Streptococcus pyogenes ATCC 19615 after 20 hrs by broth microdilution method; format: functional; conditions: ATCC 19615, 20 h; in short: as §2
Staphylococcus aureus [5] = assay: Antibacterial activity against methicillin-resistant Staphylococcus aureus BAA-1695 after 20 hrs by broth microdilution method; format: functional; conditions: BAA-1695, 20 h; in short: as §3
[6] = Binding affinity to Bacillus subtilis UDP-MurNAc-L-Ala-gamma-DGlu-meso-Dap-D-Ala-D-Ala by ITC method
In short: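 Park's nucleotide was isolated from Bacillus subtilis. ITC run at 25 °C in DMSO:H2O (85:15). The lipid II analogue (0.375 mM) was titrated into 0.025 mM test compound.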

[7] = Binding affinity to undecaprenyl-phosphate at 1 to 4 nmol after 30 mins by TLC method; in short: as §4
Enterococcus faecalis = assay: Antibacterial activity against […] Enterococcus faecalis ATCC 29212 after 20 hrs by broth microdilution method; format: functional; conditions: ATCC 29212, 20 h; in short: as §3
Staphylococcus aureus [8] = assay: Antibacterial activity against Staphylococcus aureus ATCC 29213 at undecaprenyl-phosphate/test compound molar ratio 0.5 to 2 preincubated with undecaprenyl-phosphate for 30 mins followed by bacterial inoculation measured after overnight incubation; format: functional; in short: as §1
Streptococcus pneumoniae [9] = assay: Antibacterial activity against Streptococcus pneumoniae D39 infected in C57BL/6J mouse at 1 x 10^4 cfu/mouse assessed as mouse survival rate at 1 to 5 mg/kg, iv administered 1 hr post infection measured after 48 hrs relative to control; format: functional
In short: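 C57BL/6J female mice, 6-8 weeks, infected i.p. with 0.2 mL S. pneumoniae D39 suspension (1×10^4 c.f.u. per mouse), an inoculum giving at least 90% mortality within 48 h; 6 per group. Single i.v. dose 1 h post-infection at 5, 2 or 1 mg per kg in PBS:Cremophor-EL:DMSO (94:5:1); vehicle and vancomycin (5 mg per kg) controls. Survival scored at 48 h; log-rank test.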

Staphylococcus aureus [10] = assay: Antibacterial activity against Staphylococcus aureus ATCC 29213 at lipid 2/test compound molar ratio 2 preincubated with lipid 2 for 30 mins followed by bacterial inoculation measured after overnight incubation; format: functional; in short: as §1
Streptococcus pneumoniae [11] = assay: Antibacterial activity against Streptococcus pneumoniae D39 infected in C57BL/6J mouse at 5 x 10^4 cfu/mouse assessed as reduction of bacterial burden in blood at 1 to 5 mg/kg, iv administered 1 hr post infection measured after 12 to 22 hrs relative to control; format: functional
In short: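 Female C57BL/6J mice, 6-8 weeks, 4 per group, given 0.2 mL S. pneumoniae D39 i.p. (5×10^4 c.f.u. per mouse). At 1 h post-infection a single i.v. dose of 5 or 1 mg/kg was given in PBS:Cremophor-EL:DMSO (94:5:1). Vehicle and vancomycin 5 mg/kg groups were included. Blood c.f.u. counted at 12, 18 and 22 h.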

In the case of `CC[C@@H](C)[C@@H](NC(=O)[C@@H](CCC(N)=O)NC(=O)[C@H](CO)NC(=O)[C@@H](NC(=O)[C@H](N)Cc1ccc(-c2ccccc2)cc1)[C@@H](C)CC)C(=O)N[C@H](C(=O)N[C@@H](CO)C(=O)N[C@H]1C(=O)N[C@@H](C)C(=O)N[C@@H](CCCCN)C(=O)N[C@@H]([C@@H](C)CC)C(=O)O[C@H]1C)[C@@H](C)CC`, the Activity (Staphylococcus aureus [1]) is reported as “Active”, the MIC (Streptococcus pneumoniae [2]) is reported as < 0.032 µg/mL and the MIC (Staphylococcus aureus [3]) is reported as 0.5 µg/mL (≈ 0.391 µM). For the same compound, the Activity [4] was “inactive”, the MIC (Streptococcus pyogenes) was < 0.25 µg/mL and the MIC (Staphylococcus aureus [5]) was 0.5 µg/mL (≈ 0.391 µM). For the same compound, the Kd [6] was 23 µM, the Activity [7] was “inactive” and the MIC (Enterococcus faecalis) was 0.5 µg/mL (≈ 0.391 µM). The Activity (Staphylococcus aureus [8]) was “Active”, the Survival (Streptococcus pneumoniae [9]) was 100% and the Activity (Staphylococcus aureus [10]) was “inactive”. It also gave an Activity (Streptococcus pneumoniae [11]) of 6 deltalog10CFU/ml.
